From ChEMBL document CHEMBL1833876 (J Med Chem, 2011)
Active and inactive are the calls of the source. The rule behind the calls is not given here.

Tests used:
[1] = molecular target: T1, Reduced folate transporter (Homo sapiens) (UniProt P41440); assay: Inhibition of human RFC-mediated [3H]MTX uptake in chinese hamster PC43-10 cells at 10 uM after 2 mins relative to control; type: cell-based
T1 sequence (whole entry): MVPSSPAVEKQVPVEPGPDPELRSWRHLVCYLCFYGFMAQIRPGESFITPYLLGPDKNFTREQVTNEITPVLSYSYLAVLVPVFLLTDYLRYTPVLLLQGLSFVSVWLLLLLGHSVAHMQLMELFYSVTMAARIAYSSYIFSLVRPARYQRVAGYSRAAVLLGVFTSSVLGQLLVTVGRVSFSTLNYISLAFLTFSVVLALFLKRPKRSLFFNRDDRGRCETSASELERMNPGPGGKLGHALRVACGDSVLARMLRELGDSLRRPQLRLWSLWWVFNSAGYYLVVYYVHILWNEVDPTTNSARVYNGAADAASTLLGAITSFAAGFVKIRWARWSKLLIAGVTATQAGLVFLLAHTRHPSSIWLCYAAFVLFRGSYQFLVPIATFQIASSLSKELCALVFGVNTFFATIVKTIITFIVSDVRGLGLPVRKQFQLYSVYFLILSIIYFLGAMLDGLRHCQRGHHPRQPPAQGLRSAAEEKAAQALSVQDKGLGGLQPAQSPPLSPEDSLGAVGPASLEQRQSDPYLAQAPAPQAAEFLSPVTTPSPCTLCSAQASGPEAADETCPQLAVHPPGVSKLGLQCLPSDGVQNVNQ
Procedure, shortened: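 PC43-10 (hRFC) cells were suspended in Hank's balanced salts. […] Results were expressed per mg protein, and percent inhibition was taken versus control uptake.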

R2 [2] = assay: Decrease in intracellular ATP concentration in chinese hamster R2 cells expressing human PCFT at 1 uM after 24 hrs by HPLC relative to control at pH 6.8; type: functional, Cricetulus griseus; design: scale not given: the % may be the effect or the level left
Procedure, shortened: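 R2/hPCFT4 CHO cells seeded in folate-free RPMI 1640 with 10% dialysed FBS and 25 nM leucovorin (pH 7.2). After 24 h, switched to the same medium buffered to pH 6.8 with 25 mM PIPES/25 mM HEPES. Drug at 1 µM, or vehicle (0.5% DMSO or H2O), for 24 h. Nucleotides extracted; ATP quantified by HPLC against vehicle control.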

[3] = molecular target: T2, Proton-coupled folate transporter (Homo sapiens) (UniProt Q96NT5); assay: Inhibition of human PCFT-mediated [3H]MTX uptake expressed in chinese hamster R2 cells at pH 6.8 […] relative to PMX; type: cell-based; settings: concentration not given here
T2 sequence (whole entry): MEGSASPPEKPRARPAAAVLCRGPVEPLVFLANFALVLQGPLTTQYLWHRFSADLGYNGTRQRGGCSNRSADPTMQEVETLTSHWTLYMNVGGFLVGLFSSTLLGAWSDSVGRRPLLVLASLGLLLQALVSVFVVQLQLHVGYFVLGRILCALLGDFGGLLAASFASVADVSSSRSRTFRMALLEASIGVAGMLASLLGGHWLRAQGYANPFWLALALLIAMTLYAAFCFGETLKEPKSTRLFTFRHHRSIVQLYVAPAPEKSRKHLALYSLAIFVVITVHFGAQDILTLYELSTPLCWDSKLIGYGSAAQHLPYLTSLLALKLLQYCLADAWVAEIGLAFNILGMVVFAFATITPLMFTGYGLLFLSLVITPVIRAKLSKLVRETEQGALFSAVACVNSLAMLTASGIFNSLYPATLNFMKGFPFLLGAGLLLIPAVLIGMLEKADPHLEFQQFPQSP

[4] = Antiproliferative activity against chinese hamster D4 cells expressing human FRbeta assessed as reduction of viable cells after 96 hrs in the presence of 200 nM folic acid; type: functional, cell-based; settings: Cricetulus griseus, D4, 96 h
Procedure, shortened: (§1)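 Same 96 h CellTiter-blue proliferation set-up in folate-free RPMI/10% dFBS with 2 nM leucovorin. Run in parallel incubations that included 200 nM folic acid alongside the antifolate, to establish FR-dependent uptake.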

[5] = molecular target: T2, Proton-coupled folate transporter (Homo sapiens); assay: Inhibition of human PCFT-mediated [3H]MTX uptake expressed in chinese hamster R2 cells at pH 5.5 by dixon plot analysis relative to PMX; type: cell-based; settings: concentration not given here
IGROV-1 [6] = assay: Antiproliferative activity against human IGROV1 cells expressing human RFC, FRalpha and PCFT assessed as reduction of viable cells after 96 hrs in the presence of 200 nM folic acid; type: functional, cell-based; settings: IGROV-1, 96 h; procedure, shortened: as §1
[7] = molecular target: T2, Proton-coupled folate transporter (Homo sapiens); assay: Induction of current in human PCFT expressed in xenopus oocyte at 5 uM at holding potential -90 mV by voltage clamp assay
KB [8] = assay: Antiproliferative activity against human KB cells expressing human RFC, FRalpha and PCFT assessed as reduction of viable cells after 96 hrs in the presence of 200 nM folic acid; type: functional, cell-based; procedure, shortened: as §1
[9] = molecular target: T2, Proton-coupled folate transporter (Homo sapiens); assay: Inhibition of human PCFT-mediated [3H]MTX uptake ectopically expressed in chinese hamster R2 cells at 10 uM at pH 5.5 to 7.2; type: cell-based
[10] = Antiproliferative activity against chinese hamster PC43-10 expressing human RFC assessed as reduction of viable cells after 96 hrs; type: functional; settings: Cricetulus griseus, PC43-10, 96 h
[11] = Antiproliferative activity against chinese hamster RT16 cells expressing human FRalpha assessed as reduction of viable cells after 96 hrs in the presence of 200 nM folic acid; type: functional, cell-based; settings: Cricetulus griseus, RT16, 96 h; procedure, shortened: as §1
R2 [12] = assay: Antiproliferative activity against chinese hamster R2 cells assessed as reduction of viable cells after 96 hrs; settings: Cricetulus griseus, R2, 96 h
IGROV-1 [13] = assay: Antitumor activity against human IGROV1 cells expressing human RFC, FRalpha and PCFT xenografted in SCID mouse assessed as log cell kill at 180 mg/kg, iv administered on days 3, 7, 11, 15, and 19 postimplantation; type: functional
Procedure, shortened: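 Female ICR SCID mice, 10 weeks old, on a folate-deficient diet from 24 days before implant. Bilateral subcutaneous IGROV1 tumour fragments (30–60 mg, by trocar); mice pooled, then randomised. IV dosing on days 3, 7, 11, 15 and 19. Mice weighed daily; tumours measured by caliper 2–3 times weekly; mice sacrificed at 1500 mg tumour burden. Weight-loss nadir and recovery recorded.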

[14] = Antiproliferative activity against chinese hamster R2(VC) cells assessed as reduction of viable cells after 96 hrs; settings: Cricetulus griseus
[15] = molecular target: Folate receptor beta (Homo sapiens) (UniProt P14207); assay: Displacement of [3H]-folic acid from human FRbeta expressed in chinese hamster D4 cells after 15 mins; type: cell-based
[16] = Antiproliferative activity against chinese hamster RT16 cells expressing human FRalpha assessed as reduction of viable cells after 96 hrs; type: functional, cell-based; settings: Cricetulus griseus, RT16, 96 h
R2 [17] = assay: Antiproliferative activity against chinese hamster R2 cells expressing human PCFT assessed as reduction of viable cells after 96 hrs; type: functional, cell-based; settings: Cricetulus griseus, R2, 96 h
KB [18] = assay: Antiproliferative activity against human KB cells expressing human RFC, FRalpha and PCFT assessed as reduction of viable cells after 96 hrs; type: functional, cell-based
IGROV-1 [19] = assay: Antiproliferative activity against human IGROV1 cells expressing human RFC, FRalpha and PCFT assessed as reduction of viable cells after 96 hrs; type: functional, cell-based; settings: IGROV-1, 96 h
[20] = Antiproliferative activity against chinese hamster D4 cells expressing human FRbeta assessed as reduction of viable cells after 96 hrs; type: functional, cell-based; settings: Cricetulus griseus, D4, 96 h
[21] = molecular target: Folate receptor alpha (Homo sapiens) (UniProt P15328); assay: Displacement of [3H]-folic acid from human FRaplha expressed in chinese hamster RT16 cells after 15 mins; type: cell-based
R2 [22] = assay: Inhibition of GARFTase in chinese hamster R2 cells expressing human PCFT assessed as incorporation of [14C]glycine into [14C]formyl GAR in the presence of 4 uM azaserine; type: cell-based; settings: Cricetulus griseus
R2 [23] = assay: Antiproliferative activity against chinese hamster R2 cells expressing human PCFT assessed as growth inhibition at <50 nM in the presence of 10 uM thymidine; type: functional, cell-based; settings: Cricetulus griseus
Procedure, shortened: (§2)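 R2/hPCFT4 cells were grown in folate-free RPMI with 25 nM leucovorin and 10% dFBS and exposed to antifolate for up to 96 h. Rescue co-incubations used thymidine (10 µM), adenosine (60 µM) and AICA (320 µM), alone or combined. Viability was read by CellTiter-blue.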

R2 [24] = assay: Antiproliferative activity against chinese hamster R2 cells expressing human PCFT assessed as growth inhibition in the presence of 10 uM thymidine and 320 uM AICA; type: functional, cell-based; settings: Cricetulus griseus; procedure, shortened: as §2
R2 [25] = assay: Antiproliferative activity against chinese hamster R2 cells expressing human PCFT assessed as growth inhibition in the presence of 60 uM adenosine and 10 uM thymidine; type: functional, cell-based; settings: Cricetulus griseus; procedure, shortened: as §2
R2 [26] = assay: Antiproliferative activity against chinese hamster R2 cells expressing human PCFT assessed as growth inhibition in the presence of 60 uM adenosine; type: functional, cell-based; settings: Cricetulus griseus; procedure, shortened: as §2

Folate receptor beta (Homo sapiens), sequence (P14207 17-230 limits assumed): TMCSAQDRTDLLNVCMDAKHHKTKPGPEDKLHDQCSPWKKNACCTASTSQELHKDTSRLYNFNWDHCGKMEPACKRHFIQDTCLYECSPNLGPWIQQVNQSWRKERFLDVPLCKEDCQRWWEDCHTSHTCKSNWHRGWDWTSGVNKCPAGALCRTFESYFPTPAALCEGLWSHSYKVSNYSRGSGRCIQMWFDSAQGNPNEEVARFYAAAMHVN
Folate receptor alpha (Homo sapiens), sequence (P15328 25-234 limits assumed): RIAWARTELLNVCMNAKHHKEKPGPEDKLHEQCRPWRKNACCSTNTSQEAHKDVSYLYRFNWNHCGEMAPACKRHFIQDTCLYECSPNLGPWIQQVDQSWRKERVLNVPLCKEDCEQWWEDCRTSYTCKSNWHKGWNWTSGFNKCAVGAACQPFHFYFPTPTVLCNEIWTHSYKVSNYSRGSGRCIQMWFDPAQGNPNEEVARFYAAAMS

Row | SMILES | inhibition [1] | IC50 (KB [8]) | Activity (R2 [2]) | IC50 (IGROV-1 [6]) | IC50 [10] | IC50 [11] | IC50 (R2 [12]) | IC50 [14] | IC50 (R2 [17]) | other results
1 | Cc1nc(=O)c2cc(CN(C)c3ccc(C(=O)N[C@@H](CCC(=O)O)C(=O)O)s3)ccc2[nH]1 [RALTITREXED] | Active |  |  |  |  |  |  |  |  | 
2 | Nc1nc2[nH]c(CCCCc3ccc(C(=O)N[C@@H](CCC(=O)O)C(=O)O)s3)cc2c(=O)[nH]1 | Active | > 1000 nM | 90% | > 1000 nM | > 1000 nM | > 1000 nM | > 1000 nM | > 1000 nM |  | inhibition [3]: 18%; IC50 [4]: > 1000 nM; inhibition [5]: 35%; Activity [7]: Active; inhibition [9]: Active; LCK (IGROV-1 [13]): 2.3
3 | Nc1nc(N)c2nc(CNc3ccc(C(=O)N[C@@H](CCCNC(=O)c4ccccc4C(=O)O)C(=O)O)cc3)cnc2n1 [TALOTREXIN] | Active |  |  |  |  |  | > 1000 nM | > 1000 nM | > 1000 nM | inhibition [9]: inactive
4 | Nc1nc2c(c(=O)[nH]1)C[C@@H](CCc1ccc(C(=O)N[C@@H](CCC(=O)O)C(=O)O)cc1)CN2 [LOMETREXOL] | Active |  | 76% |  |  | > 188 nM |  | > 1000 nM | 38 nM | inhibition (R2 [22]): Active
5 | CN(Cc1cnc2nc(N)nc(N)c2n1)c1ccc(C(=O)N[C@@H](CCC(=O)O)C(=O)O)cc1 [METHOTREXATE] |  |  |  |  |  |  |  | > 1000 nM |  | 

Further lines, with some results ahead:

Row | inhibition [1] | IC50 (KB [8]) | SMILES | Activity (R2 [2]) | IC50 (IGROV-1 [6]) | IC50 [10] | IC50 [11] | IC50 (R2 [12]) | IC50 [14] | IC50 (R2 [17]) | other results
6 | Active | > 1000 nM | Nc1nc2[nH]c(CCc3ccc(C(=O)N[C@@H](CCC(=O)O)C(=O)O)s3)cc2c(=O)[nH]1 |  | > 1000 nM | > 1000 nM | > 1000 nM | > 1000 nM | > 1000 nM | 135 nM | IC50 [4]: > 1000 nM; inhibition [15]: inactive; IC50 [16]: 38.9 nM; IC50 (KB [18]): 3.22 nM; IC50 (IGROV-1 [19]): 123 nM; IC50 [20]: 6.58 nM; inhibition [21]: inactive
7 |  | > 1000 nM | Nc1nc2[nH]c(Cc3ccc(C(=O)N[C@@H](CCC(=O)O)C(=O)O)s3)cc2c(=O)[nH]1 |  | > 1000 nM | > 1000 nM | > 1000 nM | > 1000 nM | > 1000 nM | 291 nM | IC50 [16]: 122 nM; IC50 (KB [18]): 41.9 nM; IC50 (IGROV-1 [19]): > 1000 nM
8 | Active |  | Nc1nc(=O)c2c([nH]1)NCC(CNc1ccc(C(=O)N[C@@H](CCC(=O)O)C(=O)O)cc1)N2C=O (mixture of isomers) |  |  |  |  |  |  |  | 
9 | Active |  | Nc1nc2[nH]cc(CCc3ccc(C(=O)N[C@@H](CCC(=O)O)C(=O)O)cc3)c2c(=O)[nH]1 [PEMETREXED] | 17% |  |  |  |  |  |  | Activity (R2 [23]): inactive; Activity (R2 [24]): Active; Activity (R2 [25]): inactive; Activity (R2 [26]): Active; inhibition (R2 [22]): Active
